{"source": "PubChem BioAssay AID652000", "about": "(Sanford-Burnham Center for Chemical Genomics, 2013)", "note": "Out of some 2,400 compounds screened, fewer than 10 were called active. Only a sample is shown. A number with no mark means an inactive call.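 Rule for the calls: active = activation of at least 50%; inactive = the rest.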"}
{"target": "G-protein coupled receptor 183 (Homo sapiens) (UniProt P32249)", "sequence (P32249 whole entry, looked up)": "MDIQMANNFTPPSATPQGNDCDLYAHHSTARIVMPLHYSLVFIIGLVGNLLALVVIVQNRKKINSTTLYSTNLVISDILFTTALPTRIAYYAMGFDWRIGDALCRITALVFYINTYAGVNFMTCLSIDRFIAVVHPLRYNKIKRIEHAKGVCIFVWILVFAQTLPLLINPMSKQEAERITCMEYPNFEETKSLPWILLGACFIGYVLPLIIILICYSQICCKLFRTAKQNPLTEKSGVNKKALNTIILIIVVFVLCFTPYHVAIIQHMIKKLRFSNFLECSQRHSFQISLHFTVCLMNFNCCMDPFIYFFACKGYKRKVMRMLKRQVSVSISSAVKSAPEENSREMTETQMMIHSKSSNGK", "experiment": "EBI2 agonist activity of antagonist hits, confirmation, counter-screen for EBI2 antagonist project, cell-based, single concentration, agonist mode, luminescence (AID 652000)", "details": "EBI2-expressing cells, 60 min, at 5 µM, hits give high values, 0% vehicle, 100% 7α,25-dihydroxycholesterol control", "outline": "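material = beta-arrestin reporter cell line | input = 1500 cells in each well | technique = luminescent detection reagent readout | times = overnight seeding and 60-min compound at 37°C, 60-min detection at 25°C | control set = 7alpha,25-OHC wells as positive control | probe or stimulus = no added oxysterol for test compounds | dosing = one dose from 10 mM stock, 2.5 nL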", "units": {"activation": "%"}}
{"smiles": "O=C(c1ccc(-n2cnnn2)cc1)N1CCN(C(c2ccccc2)c2ccccc2)CC1", "activation": 1.53}
{"smiles": "Cc1cc(OCCOc2cccc3cccnc23)c(C)cc1Cl", "activation": 1.3}
{"smiles": "COc1ccc(C(C(=O)NC2CCCCC2)N(C(=O)c2snc(C(N)=O)c2N)c2ccccc2OC)cc1", "note": "(stereo not drawn)", "activation": 1.3}
{"smiles": "CCCCN=C1C([N+](=O)[O-])=CC=C2C1=NC1(CCCCC1)N2O", "activation": -0.38}
{"smiles": "c1ccc(C(c2ccccc2)N2CCN(Cc3nnnn3C3CCCCC3)CC2)cc1", "activation": 0.25}
{"smiles": "COc1ccc(/C=N/N=C/c2c[nH]c(=O)c(C#N)c2Nc2ccccc2)cc1", "activation": -1.52}
{"smiles": "COc1ccc(N(CC(=O)Nc2cc(OC)ccc2OC)S(=O)(=O)c2c(C)noc2C)cc1", "activation": 1.12}
{"smiles": "Cc1ccc(S(=O)(=O)NCCNC(C)c2ccc(Br)cc2)cc1", "note": "(stereo not drawn)", "activation": 0.98}
{"smiles": "Cc1cccc(-n2c(O)c(C=Nc3ccccc3N)c(=O)[nH]c2=O)c1", "activation": -2.25}
{"smiles": "O=C(/C=C/c1cccc([N+](=O)[O-])c1)N1CCN(Cc2ccccc2)CC1", "activation": -0.29}
{"smiles": "O=c1[nH]c(CN2CCN(S(=O)(=O)c3ccc4c(c3)OCCO4)CC2)nc2sc3c(c12)CCCC3", "activation": -1.11}
{"smiles": "O=C(NCCCc1ccccc1)C1CCC(=O)N(CCc2ccc(Cl)cc2)C1", "note": "(stereo not drawn)", "activation": 1.57}
{"smiles": "COc1ccc(C(=O)/C=C/c2ccc(OC3CSC3)cc2)cc1", "activation": 2.89}
{"smiles": "CCOC(=O)C1CCN(C(=O)COc2cc(C)c(Br)c(C)c2)CC1", "activation": 2.25}
{"smiles": "N#Cc1ccc(C2=CC(=O)C[C@H](c3ccc(Cl)cc3)C2)cc1", "activation": 1.84}
{"smiles": "COc1cccc(NC(=O)Cn2c3ccc(F)cc3c3nc4n(c(=O)c32)CCS4)c1", "activation": 0.89}
{"smiles": "COc1ccc2cc(C3=CC(=O)C[C@H](c4ccc5c(c4)OCO5)C3)ccc2c1", "activation": -1.39}
{"smiles": "CCC(c1nnc(SCC(=O)NNC(=O)c2ccccc2)n1Cc1ccccc1)N(C)C", "note": "(stereo not drawn)", "activation": -1.34}
{"smiles": "Cc1cc(C)c2c(=O)n3c(nc2c1)C(CC(C)C)NC(=O)c1cc2ccccc2cc1-3", "note": "(stereo not drawn)", "activation": 0.75}
{"smiles": "COc1ccc(OCC(=O)N2CCN(C(=O)c3cccs3)CC2)cc1", "activation": 1.48}
{"smiles": "CCN1CCN(C(=O)CSc2ccc(C)cc2)CC1", "activation": 0.02}
{"smiles": "Cc1ccc(OCC(=O)N2CCN(S(=O)(=O)c3ccc(Cl)s3)CC2)cc1C", "activation": 1.84}
{"smiles": "CCCCC(=O)N(C)c1c(CC)nc2c(OCc3ccc(Cl)cc3Cl)cccn12", "activation": -1.02}
